Data set [1] addresses T1, CYP3A4 (Homo sapiens, UniProt P08684). As to the kind of experiment: Time dependent inhibition of CYP3A4 (unknown origin) at 10 uM by LC/MS system. Format: ADME. The method in brief:
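CYP3A4: human liver microsomes at 0.5 mg/mL in preincubation, 0.1 M sodium phosphate, NADPH-generating system, 0 or 30 min. Ten-fold dilution into incubation with 2.5 μM midazolam (final), 10 min. Each value is relative to the matched control without inhibitor. % enzyme inactivation = 100 × [1 − %control(30 min)/%control(0 min)]; 10% threshold.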

The target of another data set is CYP2D6 (Homo sapiens, UniProt P10635). The experiment in a line: in vitro.
CYP2D6, sequence (P10635 whole entry): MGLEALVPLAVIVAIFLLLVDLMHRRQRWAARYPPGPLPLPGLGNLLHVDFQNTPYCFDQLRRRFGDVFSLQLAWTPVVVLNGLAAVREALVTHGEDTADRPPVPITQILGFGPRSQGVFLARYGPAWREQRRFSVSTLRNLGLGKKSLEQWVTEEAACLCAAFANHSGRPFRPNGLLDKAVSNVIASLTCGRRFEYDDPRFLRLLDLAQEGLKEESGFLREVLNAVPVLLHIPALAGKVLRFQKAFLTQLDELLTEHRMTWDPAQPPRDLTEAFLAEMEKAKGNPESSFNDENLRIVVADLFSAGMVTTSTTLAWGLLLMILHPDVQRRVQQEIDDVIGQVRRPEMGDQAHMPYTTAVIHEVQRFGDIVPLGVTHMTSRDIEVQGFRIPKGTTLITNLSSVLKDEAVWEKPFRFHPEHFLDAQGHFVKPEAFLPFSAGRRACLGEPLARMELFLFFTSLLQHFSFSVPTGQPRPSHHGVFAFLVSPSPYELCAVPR
In the next data set the target is T2, CYP2B6 (Homo sapiens, UniProt P20813).
T2 sequence (P20813 whole entry): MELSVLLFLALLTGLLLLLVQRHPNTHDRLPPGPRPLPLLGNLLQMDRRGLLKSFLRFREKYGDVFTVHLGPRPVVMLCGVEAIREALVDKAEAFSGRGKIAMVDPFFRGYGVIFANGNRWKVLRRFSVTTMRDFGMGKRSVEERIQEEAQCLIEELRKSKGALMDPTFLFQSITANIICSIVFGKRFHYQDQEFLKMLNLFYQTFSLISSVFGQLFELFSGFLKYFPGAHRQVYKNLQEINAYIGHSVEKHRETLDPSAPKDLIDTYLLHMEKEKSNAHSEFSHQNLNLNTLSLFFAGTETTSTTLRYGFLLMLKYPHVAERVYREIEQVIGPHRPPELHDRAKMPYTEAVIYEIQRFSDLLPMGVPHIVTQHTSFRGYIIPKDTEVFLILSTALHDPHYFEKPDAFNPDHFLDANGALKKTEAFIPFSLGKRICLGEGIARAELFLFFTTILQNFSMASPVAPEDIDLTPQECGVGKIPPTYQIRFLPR
The experiment in a line: in vitro.

The next data set has as its target CYP2C9 (Homo sapiens, UniProt P11712). The experiment in a line: in vitro.
A further data set concerns the target T3, CYP1A2 (Homo sapiens, UniProt P05177).
T3 sequence (P05177 whole entry): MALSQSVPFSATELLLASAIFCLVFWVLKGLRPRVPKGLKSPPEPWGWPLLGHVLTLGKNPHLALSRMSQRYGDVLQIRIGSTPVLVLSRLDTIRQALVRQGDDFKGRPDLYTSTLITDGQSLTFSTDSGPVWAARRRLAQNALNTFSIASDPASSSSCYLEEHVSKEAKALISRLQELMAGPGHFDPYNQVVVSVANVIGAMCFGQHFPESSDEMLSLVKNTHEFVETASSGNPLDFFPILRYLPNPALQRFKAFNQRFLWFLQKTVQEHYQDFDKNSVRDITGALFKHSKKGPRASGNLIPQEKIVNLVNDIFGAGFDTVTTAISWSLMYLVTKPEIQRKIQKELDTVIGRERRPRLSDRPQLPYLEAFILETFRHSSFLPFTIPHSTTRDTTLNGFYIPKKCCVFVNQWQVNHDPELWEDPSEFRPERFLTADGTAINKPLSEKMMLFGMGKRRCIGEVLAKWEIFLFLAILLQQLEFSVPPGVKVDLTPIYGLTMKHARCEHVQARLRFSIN
The experiment in a line: in vitro.

In data set [2] the target is T4, CYP2C8 (Homo sapiens, UniProt P10632).
T4 sequence (P10632 whole entry): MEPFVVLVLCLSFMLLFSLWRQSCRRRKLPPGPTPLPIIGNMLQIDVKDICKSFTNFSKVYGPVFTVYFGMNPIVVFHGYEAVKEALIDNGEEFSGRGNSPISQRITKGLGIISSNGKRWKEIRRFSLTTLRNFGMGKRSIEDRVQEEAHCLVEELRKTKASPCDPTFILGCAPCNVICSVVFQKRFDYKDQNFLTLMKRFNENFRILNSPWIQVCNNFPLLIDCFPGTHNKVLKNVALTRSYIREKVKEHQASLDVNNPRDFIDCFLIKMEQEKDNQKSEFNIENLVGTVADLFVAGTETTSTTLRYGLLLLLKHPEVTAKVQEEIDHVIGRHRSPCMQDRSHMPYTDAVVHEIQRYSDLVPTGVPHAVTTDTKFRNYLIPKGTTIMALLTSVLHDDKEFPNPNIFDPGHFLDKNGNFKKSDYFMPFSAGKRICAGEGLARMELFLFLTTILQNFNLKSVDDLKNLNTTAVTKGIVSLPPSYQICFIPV
The experiment in a line: in vitro.

In data set [3] the test system is Liver microsome. The experiment in a line: Metabolic activation in human liver microsomes assessed as [3H]GSH adduct formation rate measured per mg of protein at 100 uM by [3H]GSH trapping assay.
In data set [4] the test system is Liver microsome. As to the kind of experiment: Covalent binding in human liver microsomes measured per mg of protein using radiolabelled compound at 10 uM after 1 hr incubation by liquid scintillation counting.
The target in another data set is CYP2C19 (Homo sapiens, UniProt P33261). The experiment in a line: in vitro.
CYP2C19, sequence (P33261 whole entry): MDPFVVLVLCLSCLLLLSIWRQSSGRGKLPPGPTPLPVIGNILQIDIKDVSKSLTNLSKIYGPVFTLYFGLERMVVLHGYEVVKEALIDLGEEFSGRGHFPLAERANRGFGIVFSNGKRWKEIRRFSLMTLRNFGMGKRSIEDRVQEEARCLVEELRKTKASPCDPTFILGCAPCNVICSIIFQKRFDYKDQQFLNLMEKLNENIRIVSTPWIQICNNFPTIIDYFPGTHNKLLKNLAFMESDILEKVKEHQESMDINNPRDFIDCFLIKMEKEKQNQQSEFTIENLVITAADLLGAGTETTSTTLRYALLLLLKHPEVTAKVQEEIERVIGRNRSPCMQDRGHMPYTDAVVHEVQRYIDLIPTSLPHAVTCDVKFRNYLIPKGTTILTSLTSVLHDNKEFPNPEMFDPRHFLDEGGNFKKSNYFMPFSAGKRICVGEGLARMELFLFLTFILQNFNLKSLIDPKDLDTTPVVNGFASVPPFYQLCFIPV
The target of data set [5] is T1, CYP3A4. The experiment in a line: in vitro.
Data set [6] can be described thus: Intrinsic clearance for reactive metabolites formation assessed as summation of [3H]GSH adduct formation rate-based reactive metabolites formation and cytochrome P450 (unknown origin) inactivation rate-based reactive metabolites formation. The conditions noted are these: human.
Data set [7] has as its system Liver microsome. Conditions: human, microsomes, 100 µM.
Data set [8] in a line: Intrinsic clearance for reactive metabolites formation per mg of protein based on cytochrome P450 (unknown origin) inactivation rate by TDI assay. Conditions: human.
Data set [9] has as its target T4, CYP2C8. As to the kind of experiment: Time dependent inhibition of CYP2C8 (unknown origin) at 10 uM by LC/MS system. Format: ADME. The method in brief: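 CYP2C8 in human liver microsomes (1.0 mg/mL in preincubation), 0.1 M sodium phosphate, NADPH-generating system. Preincubation 0 or 30 min, then ten-fold dilution into incubation with 10 μM paclitaxel (final) for 10 min.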

The text below walks through data of ChEMBL document CHEMBL3526118, “Combination of GSH trapping and time-dependent inhibition assays as a predictive method of drugs generating highly reactive metabolites” (Drug Metab Dispos, 2011).

Molecules are shown by their SMILES.

T1 sequence (P08684 whole entry): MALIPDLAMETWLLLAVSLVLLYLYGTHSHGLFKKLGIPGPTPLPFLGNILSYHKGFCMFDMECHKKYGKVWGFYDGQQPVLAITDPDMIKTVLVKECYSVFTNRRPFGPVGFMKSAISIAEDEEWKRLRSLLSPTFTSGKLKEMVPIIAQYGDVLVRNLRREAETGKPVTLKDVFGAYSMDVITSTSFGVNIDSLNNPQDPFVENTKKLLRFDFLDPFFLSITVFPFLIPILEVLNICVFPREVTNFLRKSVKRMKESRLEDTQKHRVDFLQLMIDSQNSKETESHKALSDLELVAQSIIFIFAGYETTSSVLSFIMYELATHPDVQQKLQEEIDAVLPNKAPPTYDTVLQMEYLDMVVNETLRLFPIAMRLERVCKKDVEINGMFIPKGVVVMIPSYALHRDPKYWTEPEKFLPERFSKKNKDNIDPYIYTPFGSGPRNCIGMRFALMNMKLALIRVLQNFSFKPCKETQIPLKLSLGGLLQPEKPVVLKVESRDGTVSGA
CYP2C9, sequence (P11712 whole entry): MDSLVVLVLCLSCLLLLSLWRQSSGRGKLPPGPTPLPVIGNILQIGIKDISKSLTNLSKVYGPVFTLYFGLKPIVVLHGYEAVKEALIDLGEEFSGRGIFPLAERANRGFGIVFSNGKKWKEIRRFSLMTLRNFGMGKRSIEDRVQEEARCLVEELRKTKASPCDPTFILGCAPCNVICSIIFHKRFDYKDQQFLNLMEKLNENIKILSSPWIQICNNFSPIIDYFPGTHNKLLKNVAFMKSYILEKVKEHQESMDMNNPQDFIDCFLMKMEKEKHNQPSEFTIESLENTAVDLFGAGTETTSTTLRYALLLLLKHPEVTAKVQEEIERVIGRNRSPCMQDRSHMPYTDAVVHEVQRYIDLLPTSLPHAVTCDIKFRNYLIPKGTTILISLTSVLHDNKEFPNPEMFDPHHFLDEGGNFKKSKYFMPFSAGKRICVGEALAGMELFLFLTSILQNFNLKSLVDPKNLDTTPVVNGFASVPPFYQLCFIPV

The compound `CC(=O)Nc1ccc(O)cc1` [ACETAMINOPHEN] registered an inhibition at 10 µM on CYP3A4 [1] of under 10%. Besides, the inhibition at 100 µM on CYP2D6, at CYP2B6, on CYP2C9, against CYP1A2 and against CYP2C8 [2] was under 10% throughout.

`NC(=O)N1c2ccccc2C=Cc2ccccc21` [CARBAMAZEPINE] returned an inhibition at 10 µM against CYP3A4 [1] of under 10%. Further, the Drug metabolism entry in the data set on Liver microsome [3] is given as “metabolite_not_detected”. The inhibition at 100 µM at CYP2D6, at CYP2B6, at CYP2C9, on CYP2C19 (microsomes), against CYP1A2 and against CYP2C8 [2] was under 10% in each case. The compound also showed a PB in the data set with Liver microsome [4] of 3.3 pmol.

Consider `O=C(O)Cc1ccccc1Nc1c(Cl)cccc1Cl` [DICLOFENAC], for which the inhibition at 100 µM at CYP3A4 [5], against CYP2D6, on CYP2B6, against CYP2C9, against CYP2C19 (microsomes) and at CYP1A2 was under 10% each time. For the same compound, on CYP2C8 [2], the inhibition at 100 µM was under 10%. Besides, the Drug metabolism with Liver microsome [3] came to 1 pmol/min. In [6], the clearance turned out to be 0.01 µL/min/mg. The compound also registered a CLH in the data set with Liver microsome [7] of 0.01 µL/min/mg.

Take `CC[C@H]1OC(=O)[C@H](C)[C@@H](O[C@H]2C[C@@](C)(OC)[C@@H](O)[C@H](C)O2)[C@H](C)[C@@H](O[C@@H]2O[C@H](C)C[C@H](N(C)C)[C@H]2O)[C@](C)(O)C[C@@H](C)C(=O)[C@H](C)[C@@H](O)[C@]1(C)O` [ERYTHROMYCIN]: the inhibition at 100 µM is 45% against CYP3A4 [5]; under 10% at CYP2D6; under 10% at CYP2B6; under 10% against CYP2C9; under 10% at CYP2C19 (human liver microsomes); under 10% against CYP1A2. The same compound came in with an inhibition at 100 µM on CYP2C8 [2] of under 10%. Besides, the Drug metabolism result with Liver microsome [3] was “metabolite_not_detected”. Moreover, the clearance in data set [6] and in data set [8] was 0.021 µL/min/mg throughout. This compound displayed a PB in the data set with Liver microsome [4] of 57.1 pmol.

Take `CC(C)C(=O)Nc1ccc([N+](=O)[O-])c(C(F)(F)F)c1` [FLUTAMIDE]: the inhibition at 100 µM against CYP3A4 [5], against CYP2D6, against CYP2B6, against CYP2C9, against CYP2C19 (human liver microsomes) and against CYP1A2 was under 10% in each case. For the same compound, at CYP2C8 [2], the inhibition at 100 µM was under 10%. Moreover, in the data set with Liver microsome [3], the Drug metabolism was 2 pmol/min. In addition, the clearance in data set [6] was 0.02 µL/min/mg. The CLH with Liver microsome [7] is 0.02 µL/min/mg. In the data set with Liver microsome [4], this compound gave a PB of 178 pmol.

With `COc1ccc2c(c1)c(CC(=O)O)c(C)n2C(=O)c1ccc(Cl)cc1` [INDOMETHACIN], the inhibition at 100 µM against CYP3A4 [5], against CYP2D6, against CYP2B6, against CYP2C9, against CYP2C19 (human liver microsomes) and at CYP1A2 was under 10% throughout. Besides, at 100 µM the inhibition on CYP2C8 [2] was 14%. Besides, the Drug metabolism result with Liver microsome [3] is “metabolite_not_detected”. Further, the clearance in [6] and in [8] was 0.001 µL/min/mg throughout. In the data set with Liver microsome [4], this compound returned a PB of 14.7 pmol.

For the compound `Cc1ccnc2c1NC(=O)c1cccnc1N2C1CC1` [NEVIRAPINE], the inhibition at 100 µM against CYP3A4 [5] was under 10%; at CYP2D6 it was under 10%; against CYP2B6 it was under 10%; at CYP2C9, under 10%; against CYP2C19 (human liver microsomes), 12%; against CYP1A2 it was under 10%. Moreover, at CYP2C8 [2], the inhibition at 100 µM was under 10%. In addition, the Drug metabolism in the data set with Liver microsome [3] came out at 1.2 pmol/min. Also, the clearance was 0.013 µL/min/mg in data set [6] and 0.001 µL/min/mg in [8]. In the data set with Liver microsome [7], this compound displayed a CLH of 0.012 µL/min/mg. The compound also came in with a PB in the data set on Liver microsome [4] of 19.1 pmol.

In the case of `Cc1cc2c(s1)Nc1ccccc1N=C2N1CCN(C)CC1` [OLANZAPINE], the inhibition at 100 µM was under 10% at CYP3A4 [5]; 63% at CYP2D6; under 10% at CYP2B6; under 10% against CYP2C9; under 10% against CYP2C19 (human liver microsomes); under 10% against CYP1A2. On CYP2C8 [2], the inhibition at 100 µM is under 10%. Also, in the data set with Liver microsome [3], the Drug metabolism amounted to 11.3 pmol/min. In addition, the clearance stood at 0.119 µL/min/mg in [6] and 0.006 µL/min/mg in [8]. In the data set with Liver microsome [7], the CLH amounted to 0.113 µL/min/mg. Also, the PB in the data set with Liver microsome [4] is 138.9 pmol.

For the compound `O=C1NC(=O)C(c2ccccc2)(c2ccccc2)N1` [PHENYTOIN], the inhibition at 100 µM on CYP3A4 [5], against CYP2D6, against CYP2B6, against CYP2C9, against CYP2C19 (microsomes) and on CYP1A2 was under 10% in each case. The compound also registered an inhibition at 100 µM on CYP2C8 [2] of under 10%. Moreover, the Drug metabolism in the data set on Liver microsome [3] turned out to be 1.2 pmol/min. Also, the clearance in [6] was 0.012 µL/min/mg. In addition, the CLH in the data set on Liver microsome [7] is 0.012 µL/min/mg. Further, in the data set with Liver microsome [4], the PB is 4.4 pmol.

For the compound `Nc1c2c(nc3ccccc13)CCCC2` [TACRINE], the inhibition at 100 µM against CYP3A4 [5] was under 10%; on CYP2D6, 24%; at CYP2B6, under 10%; against CYP2C9, under 10%; at CYP2C19 (microsomes), under 10%; at CYP1A2, 28%. In addition, at CYP2C8 [2], the inhibition at 100 µM was under 10%. Moreover, the Drug metabolism entry in the data set on Liver microsome [3] is recorded as “metabolite_not_detected”. Besides, the clearance in data set [6] and in data set [8] was 0.007 µL/min/mg each time. Also, the PB in the data set with Liver microsome [4] amounted to 137 pmol.

Take `CC/C(=C(\c1ccccc1)c1ccc(OCCN(C)C)cc1)c1ccccc1` [TAMOXIFEN]: the inhibition at 100 µM against CYP3A4 [5], against CYP2B6, at CYP2C19 (microsomes) and at CYP1A2 was under 10% each time. The inhibition at 10 µM against CYP2C8 [9] was under 10%. Moreover, the Drug metabolism entry with Liver microsome [3] is reported as “metabolite_not_detected”. In the data set on Liver microsome [4], this compound came in with a PB of 11.5 pmol.

As for `CC(=O)CC(c1ccccc1)c1c(O)c2ccccc2oc1=O` (configuration not stated) [WARFARIN], the inhibition at 100 µM against CYP3A4 [5] was under 10%; on CYP2D6 it was under 10%; against CYP2B6 it was under 10%; against CYP2C9, under 10%; on CYP2C19 (human liver microsomes), under 10%; on CYP1A2, 19%. For the same compound, at CYP2C8 [2], the inhibition at 100 µM was under 10%. For the same compound, the Drug metabolism entry with Liver microsome [3] is “metabolite_not_detected”. For the same compound, the clearance in [6] and in data set [8] was 0.003 µL/min/mg throughout. Further, the PB in the data set on Liver microsome [4] is 15.9 pmol.
